Consider 31 molecules from PubChem BioAssay AID504524 (Sanford-Burnham Center for Chemical Genomics, 2011).

Active and inactive are the calls of the source.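 The calls were made as follows: active = mean EC50 below 10 µM; inactive = the rest.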 Where only a bound is given, the exact number is not on record here.

The experiment deals with Apelin receptor (Homo sapiens) (UniProt P35414). Description: APJ receptor agonists, beta-arrestin recruitment, SAR follow-up, cell-based, CHO-K1 AGTRL-1, PathHunter luminescence, set 5 (AID 504524). The note with it: CHO-K1 AGTRL-1 PathHunter beta-arrestin. An outline of the steps:
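Test system: CHO-K1 cells, APJ and β-arrestin complementation reporter | Dosing: Dose-response compound series | Schedule: Overnight seeding, 90 min exposure at 25 °C, 60 min detection | Technique: Luminescence from β-galactosidase fragment complementation, PathHunter detection reagent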

Chain of Apelin receptor (Homo sapiens) (P35414 whole entry, looked up, the tested form may be a part): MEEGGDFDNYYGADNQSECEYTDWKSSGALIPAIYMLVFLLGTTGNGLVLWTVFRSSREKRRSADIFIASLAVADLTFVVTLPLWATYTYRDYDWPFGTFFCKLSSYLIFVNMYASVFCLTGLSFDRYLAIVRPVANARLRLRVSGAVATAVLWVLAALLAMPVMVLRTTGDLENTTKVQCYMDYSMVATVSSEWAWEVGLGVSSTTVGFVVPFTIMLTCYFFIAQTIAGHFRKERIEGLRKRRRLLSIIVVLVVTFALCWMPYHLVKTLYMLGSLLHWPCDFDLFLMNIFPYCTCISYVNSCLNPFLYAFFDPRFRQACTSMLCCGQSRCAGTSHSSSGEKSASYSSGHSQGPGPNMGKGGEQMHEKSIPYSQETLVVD

A word on the EC50: it is the midpoint of the concentration-response curve. In the case of `CC1=CC(=O)C(C(C)C)=C/C1=N/OS(=O)(=O)c1cccc(C#N)c1`, the 50% effective concentration (EC50) is 1.96 µM.
With `CC1=CC(=O)C(C2CCCCC2)=C/C1=N\OS(=O)(=O)c1ccccc1Cl` the figure was 6.5 µM; with `CC1=CC(=O)C(C(C)C)=C/C1=N/OS(=O)(=O)c1cccc(C)c1`, 5.68 µM; with `CC1=CC(=O)C(C2CCCCC2)=C/C1=N\OS(=O)(=O)c1cccc(Cl)c1`, 2.61 µM.
With `COc1cccc(S(=O)(=O)O/N=C2\C=C(C(C)C)C(=O)C=C2C)c1` the figure was 5.23 µM; with `CC1=CC(=O)C(C(C)(C)C)=C/C1=N\OS(=O)(=O)c1cn(C)cn1`, 10 µM.
Under `CC1=CC(=O)C(C(C)C)=C/C1=N\OS(=O)(=O)c1c(Cl)cccc1Cl` stands 3.53 µM; under `N#Cc1ccc(S(=O)(=O)ON=C2C=CC(=O)C(c3ccccc3)=C2)cc1`, > 79 µM (inactive).
As to `CC1=CC(=O)C(C(C)C)=C/C1=N\OS(=O)(=O)C1CCCCC1`, the EC50 entry is “inactive”.
`Cc1cc(O)c(C(C)(C)C)cc1N=O`: the EC50 is > 79 µM (inactive).
Turning to `CC1=CC(=O)C(C(C)C)=C/C1=N\OS(=O)(=O)c1ccccc1Cl`, the EC50 is 1.94 µM.
Under `CC1=CC(=O)C(C(C)(C)C)=C/C1=N/OS(=O)(=O)c1cccc(C)c1` stands 9.59 µM; under `CC1=CC(=O)C(C2CCCCC2)=C/C1=N/OS(=O)(=O)c1cccc(C#N)c1`, 5.13 µM; under `CC1=CC(=O)C(C(C)(C)C)=C/C1=N/OS(=O)(=O)c1cccc(C#N)c1`, 3.21 µM.
Under `CC1=CC(=O)C(C(C)(C)C)=C/C1=N\OS(=O)(=O)C1CCCCC1` stands “inactive”.
Under `CC1=CC(=O)C(C2CCCCC2)=C/C1=N/OS(=O)(=O)c1cccc(Br)c1` stands 6.03 µM; under `O=C1C=CC(=NOS(=O)(=O)c2ccccc2)C=C1c1ccccc1`, > 79 µM (inactive); under `Cc1cc(N=O)c(C(C)C)cc1O`, > 79 µM (inactive).
For the molecule `CC1=CC(=O)C(C(C)(C)C)=C/C1=N/OS(=O)(=O)c1cccc(Br)c1`, the EC50 entry was “inactive”.
With `CC1=CC(=O)C(C(C)C)=C/C1=N/OS(=O)(=O)c1cccc(Br)c1` the figure was 3.16 µM; with `CC1=CC(=O)C(C(C)(C)C)=C/C1=N\OS(=O)(=O)c1ccccc1Cl`, 8.69 µM; with `COc1cccc(S(=O)(=O)O/N=C2\C=C(C3CCCCC3)C(=O)C=C2C)c1`, 5.53 µM.
With `CC1=CC(=O)C(C(C)C)=C/C1=N\OS(=O)(=O)c1cn(C)cn1` the entry was “inactive”; with `COc1cccc(S(=O)(=O)O/N=C2\C=C(C(C)(C)C)C(=O)C=C2C)c1`, 7.96 µM; with `CC1=CC(=O)C(C2CCCCC2)=C/C1=N/OS(=O)(=O)c1cccc(C)c1`, 5.49 µM.
With `CC1=CC(=O)C(C2CCCCC2)=C/C1=N\OS(=O)(=O)c1c(Cl)cccc1Cl`, the EC50 is 3.59 µM.
Under `CC1=CC(=O)C(C(C)C)=C/C1=N\OS(=O)(=O)c1cccc(Cl)c1` stands 3.17 µM; under `CC1=CC(=O)C(C2CCCCC2)=C/C1=N\OS(=O)(=O)c1cn(C)cn1`, 6.36 µM; under `CC1=CC(=O)C(C(C)(C)C)=C/C1=N\OS(=O)(=O)c1cccc(Cl)c1`, 7.8 µM.
Under `CC1=CC(=O)C(C(C)(C)C)=C/C1=N\OS(=O)(=O)c1c(Cl)cccc1Cl` stands 7.9 µM; under `CC(C)C1=CC(=NOS(=O)(=O)c2ccccc2)C=CC1=O`, 4.96 µM.
